ChEMBL document CHEMBL6182897, “Salamandamide Lipodipeptides Are Biosynthetic Intermediate Shunt Products of the Nonamodular Nonribosomal Peptide Assembly Lines of the Viscosin Family” (J Nat Prod, 2025)
The source made the active and inactive calls. No cut-off for these calls is given here.

Legend:
[1] = system: SARS-CoV-2; assay: Antiviral activity against SARS-CoV-2 expressing mNeonGreen infected in human Caco-2 cells at 0.26 MOI assessed as reduction in infection rate at 2.5 to 10 uM for 48 hrs post infection by Hoechst dye based analysis relative to control; assay type: functional, Severe acute respiratory syndrome coronavirus 2; parameters: scale not given: the % may be the effect or the level left; conditions: dose 2.5-10 µM
[2] = system: SARS-CoV-2; assay: Antiviral activity against SARS-CoV-2 expressing mNeonGreen infected in human Caco-2 cells at 0.26 MOI assessed as reduction in infection rate at 5 to 10 uM pre-treated with compound for 2.5 hrs followed by viral infection and measured after 48 hrs by Hoechst dye based analysis relative to control; assay type: functional, Severe acute respiratory syndrome coronavirus 2; parameters: scale not given: the % may be the effect or the level left; conditions: dose 5-10 µM, time 50.5 hrs
[3] = system: Caco-2; assay: Cytotoxicity against human Caco-2 cells assessed as cell count up to 10 uM by Hoechst dye based analysis; assay type: toxicity; conditions: caco-2, 10 µM
[4] = system: Caco-2; assay: Cytotoxicity against human Caco-2 cells assessed as cell count up to 10 uM measured after 48 hrs by Hoechst dye based analysis; assay type: toxicity; conditions: caco-2, 48 h
[5] = system: SARS-CoV-2; assay: Antiviral activity against SARS-CoV-2 expressing mNeonGreen infected in Caco-2 cells at 0.26 MOI assessed as reduction in infection rate for 48 hrs post infection by Hoechst dye based analysis; assay type: functional, organism-based; conditions: Severe acute respiratory syndrome coronavirus 2, Caco-2, 48 h
[6] = Cytotoxicity against human Caco-2 cells assessed as cell count for 48 hrs by Hoechst dye based analysis; assay type: toxicity
[7] = system: Severe acute respiratory syndrome coronavirus 2; assay: Inhibition of SARS CoV-2 MPro using Boc-Abu-Tle-Leu-Gln-AMC as substrate incubated for 10 mins
Method in brief: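 Purified SARS-CoV-2 main protease (cysteine protease) was assayed with a fluorogenic peptide substrate. AMC release was followed continuously over 10 min.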

[8] = target: Procathepsin L (Homo sapiens) (UniProt P07711); assay: Inhibition of human Cathepsin L using Z-Phe-Arg-pNA as substrate incubated for 60 mins
[9] = species on record: Homo sapiens; assay: Inhibition of human leukocyte elastase using MeoSuc-Ala-Ala-Pro-Val-AMC as substrate incubated for 10 mins
[10] = system: HeLa; assay: Cytotoxicity against human HeLa cells measured after 24 hrs by resazurin staining based analysis; assay type: functional, cell-based
Method in brief: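 HeLa cells in RPMI with 10% FBS were seeded at 1 × 10^4 per well onto 2-fold compound dilutions, run in duplicate. Incubation was 24 h at 37 °C, 5% CO2. Resazurin was then added (200 μM final) and incubated overnight. Resorufin fluorescence (ex 560/em 600 nm) was read relative to untreated control.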

[11] = system: Candida albicans; assay: Antifungal activity against Candida albicans Tu03 assessed as inhibition of fungal growth incubated for 48 hrs by TECAN M200 microtiter plate reader analysis; assay type: functional, organism-based
Method in brief: (§1)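 EUCAST broth microdilution with direct colony suspension inoculum of 0.5–2.5 × 10^5 CFU/mL, using clinical Candida isolates. Medium was MOPS-buffered RPMI 1640 with glucose to a final 2%, pH 7.0. Plates incubated 48 h at 37 °C, then read at 530 nm to give MIC.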

[12] = system: Candida albicans; assay: Antifungal activity against Candida albicans Tu02 assessed as inhibition of fungal growth incubated for 48 hrs by TECAN M200 microtiter plate reader analysis; assay type: functional, organism-based; method in brief: as §1
[13] = system: Bacillus subtilis; assay: Antibacterial activity against Bacillus subtilis 168 assessed as bacterial growth inhibition incubated for overnight by CLSI-protocol based broth micro-dilution assay; assay type: functional, organism-based
Method in brief: (§2)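 Broth microdilution MIC in cation-adjusted Mueller-Hinton medium, following CLSI. Compound in 2-fold serial dilution; bacteria at a final 5 × 10^5 CFU/mL. Incubated overnight at 37 °C. MIC taken as the lowest concentration preventing visible growth.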

[14] = system: Staphylococcus aureus; assay: Antibacterial activity against Staphylococcus aureus ATCC29213 assessed as bacterial growth inhibition incubated for overnight by CLSI-protocol based broth micro-dilution assay; assay type: functional, organism-based; method in brief: as §2
[15] = system: Enterococcus faecalis; assay: Antibacterial activity against Enterococcus faecalis ATCC29212 assessed as bacterial growth inhibition incubated for overnight by CLSI-protocol based broth micro-dilution assay; assay type: functional, organism-based; method in brief: as §2
[16] = system: Enterococcus faecium; assay: Antibacterial activity against Enterococcus faecium BM4147-1 assessed as bacterial growth inhibition incubated for overnight by CLSI-protocol based broth micro-dilution assay; assay type: functional, organism-based; method in brief: as §2
[17] = system: Enterococcus faecium; assay: Antibacterial activity against vancomycin-resistant Enterococcus faecium BM4147 assessed as bacterial growth inhibition incubated for overnight by CLSI-protocol based broth micro-dilution assay; assay type: functional, organism-based
Method in brief: (§3)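 Broth microdilution per CLSI in cation-adjusted Mueller-Hinton medium (casein, beef extract, starch). Twofold serial compound dilutions were inoculated at a final 5 × 10^5 CFU/mL and incubated overnight at 37 °C. MIC was the lowest concentration with no visible growth.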

[18] = system: Enterococcus faecium; assay: Antibacterial activity against vancomycin-resistant Enterococcus faecium 6011 assessed as bacterial growth inhibition incubated for overnight by CLSI-protocol based broth micro-dilution assay; assay type: functional, organism-based; method in brief: as §3
[19] = system: Enterococcus faecium; assay: Antibacterial activity against Enterococcus faecium 115.2 assessed as bacterial growth inhibition incubated for overnight by CLSI-protocol based broth micro-dilution assay; assay type: functional, organism-based; method in brief: as §2
[20] = system: Enterococcus faecium; assay: Antibacterial activity against Enterococcus faecium K209.5 assessed as bacterial growth inhibition incubated for overnight by CLSI-protocol based broth micro-dilution assay; assay type: functional, organism-based; method in brief: as §2
[21] = system: Enterococcus faecium; assay: Antibacterial activity against vancomycin-resistant Enterococcus faecium U200 assessed as bacterial growth inhibition incubated for overnight by CLSI-protocol based broth micro-dilution assay; assay type: functional, organism-based; method in brief: as §3
[22] = system: Escherichia coli; assay: Antibacterial activity against Escherichia coli ATCC25922 assessed as bacterial growth inhibition incubated for overnight by CLSI-protocol based broth micro-dilution assay; assay type: functional, organism-based; method in brief: as §2
[23] = system: Escherichia coli; assay: Antibacterial activity against Escherichia coli C600 harboring Tn10 deltalpxC deltatolC mutant assessed as bacterial growth inhibition incubated for overnight by CLSI-protocol based broth micro-dilution assay; assay type: functional, organism-based; method in brief: as §3
[24] = system: Klebsiella pneumoniae; assay: Antibacterial activity against Klebsiella pneumoniae ATCC12657 assessed as bacterial growth inhibition incubated for overnight by CLSI-protocol based broth micro-dilution assay; assay type: functional, organism-based; method in brief: as §2
[25] = system: Klebsiella aerogenes; assay: Antibacterial activity against Enterobacter aerogenes ATCC13048 assessed as bacterial growth inhibition incubated for overnight by CLSI-protocol based broth micro-dilution assay; assay type: functional, organism-based; method in brief: as §2
[26] = system: Pseudomonas aeruginosa; assay: Antibacterial activity against Pseudomonas aeruginosa ATCC27853 assessed as bacterial growth inhibition incubated for overnight by CLSI-protocol based broth micro-dilution assay; assay type: functional, organism-based; method in brief: as §2
[27] = system: Acinetobacter baumannii; assay: Antibacterial activity against Acinetobacter baumannii 09987 assessed as bacterial growth inhibition incubated for overnight by CLSI-protocol based broth micro-dilution assay; assay type: functional, organism-based; method in brief: as §2
[28] = system: Neisseria gonorrhoeae; assay: Antibacterial activity against Neisseria gonorrhoeae ATCC19424 assessed as bacterial growth inhibition incubated for overnight by CLSI-protocol based broth micro-dilution assay; assay type: functional, organism-based
Method in brief: (§4)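 Neisseria MIC by CLSI broth microdilution in cation-adjusted Mueller-Hinton medium supplemented with 2.5% fetal bovine serum. Compound in 2-fold serial dilution; final inoculum 5 × 10^5 CFU/mL. Incubated overnight at 37 °C. MIC is the lowest concentration with no visible growth.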

[29] = system: Neisseria gonorrhoeae; assay: Antibacterial activity against Neisseria gonorrhoeae S1441 assessed as bacterial growth inhibition incubated for overnight by CLSI-protocol based broth micro-dilution assay; assay type: functional, organism-based; method in brief: as §4
[30] = system: Candida albicans; assay: Antifungal activity against Candida albicans ATCC90028 assessed as inhibition of fungal growth incubated for 48 hrs by TECAN M200 microtiter plate reader analysis; assay type: functional, organism-based; method in brief: as §1
[31] = system: Candida albicans; assay: Antifungal activity against Candida albicans Tu01 assessed as inhibition of fungal growth incubated for 48 hrs by TECAN M200 microtiter plate reader analysis; assay type: functional, organism-based; method in brief: as §1
[32] = system: Nakaseomyces glabratus; assay: Antifungal activity against Candida glabrata Tu04 assessed as inhibition of fungal growth incubated for 48 hrs by TECAN M200 microtiter plate reader analysis; assay type: functional, organism-based; method in brief: as §1
[33] = system: Candida tropicalis; assay: Antifungal activity against Candida tropicalis Tu05 assessed as inhibition of fungal growth incubated for 48 hrs by TECAN M200 microtiter plate reader analysis; assay type: functional, organism-based; method in brief: as §1

Procathepsin L (Homo sapiens), sequence (P07711 114-333 limits assumed): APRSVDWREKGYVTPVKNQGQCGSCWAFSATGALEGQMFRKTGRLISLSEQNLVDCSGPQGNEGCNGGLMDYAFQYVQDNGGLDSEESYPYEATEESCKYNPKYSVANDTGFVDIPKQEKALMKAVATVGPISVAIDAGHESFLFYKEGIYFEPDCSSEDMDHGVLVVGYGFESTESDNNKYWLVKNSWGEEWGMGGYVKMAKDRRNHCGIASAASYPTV

In the case of `CCCCCCC[C@@H](O)CC(=O)N[C@@H](CC(C)C)C(=O)N[C@H](CCC(N)=O)C(=O)N[C@H]1C(=O)N[C@H](C(C)C)C(=O)N[C@H](CC(C)C)C(=O)N[C@H](CO)C(=O)N[C@@H](CC(C)C)C(=O)N[C@H](CO)C(=O)N[C@@H]([C@@H](C)CC)C(=O)O[C@@H]1C`, the Activity [1] is reported as 60%, the Activity [2] is reported as 85% and the Activity [3] is reported as “Non-toxic”. The Activity [4] was “Non-toxic”, the EC50 [5] was 3.3 µM and the CC50 at 48 h [6] was > 20 µM.

For `CCCCCCC[C@@H](O)CC(=O)N[C@@H](CC(C)C)C(=O)N[C@@H](CCC(N)=O)C(=O)O`, the Activity [3] was “Toxic”, the Activity [4] was “Toxic” and the inhibition [7] was “inactive”. For the same molecule, the inhibition [8] was “inactive”, the inhibition [9] was “inactive” and the Activity [10] was “inactive”. For the same molecule, the Activity [11] was “inactive”, the Activity [12] was “inactive” and the Activity [13] was “inactive”. The Activity [14] was “inactive”, the Activity [15] was “inactive” and the Activity [16] was “inactive”. For the same molecule, the Activity [17] was “inactive”, the Activity [18] was “inactive” and the Activity [19] was “inactive”. For the same molecule, the Activity [20] was “inactive”, the Activity [21] was “inactive” and the Activity [22] was “inactive”. The Activity [23] was “inactive”, the Activity [24] was “inactive” and the Activity [25] was “inactive”. For the same molecule, the Activity [26] was “inactive”, the Activity [27] was “inactive” and the Activity [28] was “inactive”. The Activity [29] was “inactive”, the Activity [30] was “inactive” and the Activity [31] was “inactive”. For the same molecule, the Activity [32] was “inactive” and the Activity [33] was “inactive”.
